One molecule from ChEMBL document CHEMBL4350961, “Discovery of Pyrrolo[3,2- d]pyrimidin-4-one Derivatives as a New Class of Potent and Cell-Active Inhibitors of P300/CBP-Associated Factor Bromodomain” (J Med Chem, 2019) can be followed below.

For orientation: bioavailability means dose-corrected exposure relative to a reference, in per cent. A low value points to little systemic uptake. By ΔTm is commonly meant the change in melting temperature against a reference sample.

Series [1] deals with Casein kinase 2 (Homo sapiens) (UniProt P67870+P68400+P19784+Q8NEV1). Briefly: Inhibition of human CK2 at 10 uM. Format: protein assay. In short, it runs like this:
(§1)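 Kinase panel of 422 kinases screened by Eurofins KinaseProfiler at a single test-compound concentration of 10 µM.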

Series [2] has as its target Myotonin-protein kinase (Homo sapiens) (UniProt Q09013). Briefly: Inhibition of recombinant human DMPK (1 to 549 residues) at 10 uM using KKSRGDYMTMQIG as substrate measured after 40 mins in presence of [gamma33P]ATP by scintillation counting method.
Series [3] can be described thus: Oral bioavailability in Sprague-Dawley rat at 10 mg/kg administered via gavage by LC-MS/MS analysis. Format: ADME, organism-based. Particulars: in vivo.
Series [4] has as its target Serine/threonine-protein kinase Nek6 (Homo sapiens) (UniProt Q9HC98). In words: Inhibition of recombinant human NEK6 (2 to end residues) at 10 uM using FLAKSFGSPNRAYKK as substrate measured after 40 mins in presence of [gamma33P]ATP by scintillation counting method.
In series [5] the target is Ephrin type-A receptor 5 (Homo sapiens) (UniProt P54756). In words: Inhibition of recombinant human EphA5 (655 to 956 residues) at 10 uM using poly(Glu, Tyr) 4:1 as substrate measured after 40 mins in presence of [gamma33P]ATP by scintillation counting method.
Series [6] concerns the target Serine/threonine-protein kinase/endoribonuclease IRE1 (Homo sapiens) (UniProt O75460). Briefly: Inhibition of recombinant human IRE1 (465 to end residues) at 10 uM using myelin basic protein as substrate measured after 40 mins in presence of [gamma33P]ATP by scintillation counting method.
For series [7], the target named is Serine/threonine-protein kinase 38-like (Homo sapiens) (UniProt Q9Y2H1). Briefly: Inhibition of recombinant human NDR2 (83 to end residues) at 10 uM using RSRSRSRSRSRSRSR as substrate measured after 40 mins in presence of [gamma33P]ATP by scintillation counting method.
Series [8] addresses Bromodomain adjacent to zinc finger domain protein 2B (Homo sapiens) (UniProt Q9UIF8). Briefly: Binding affinity to human N-terminal His-tagged BAZ2B assessed as change in melting temperature at 10 uM by SYPRO orange dye-based fluorescence assay. The method, boiled down: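 Thermal shift with His-tagged human bromodomain at 2 μM final in 10 mM HEPES pH 7.5, 500 mM NaCl. Compound at 10 μM final with 0.1% DMSO; SYPRO Orange at 1:1000. Equilibrated 3 min at 25 °C, then heated from 25 to 95 °C at 1 °C/min. Melting temperature shift taken from fluorescence; at least duplicate.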

The target of series [9] is ATPase family AAA domain-containing protein 2 (Homo sapiens) (UniProt Q6PL18). In words: Binding affinity to human partial length ATAD2A (Q981 to R1108 residues) expressed in bacterial expression system at 1 uM by BROMOscan assay. The method, boiled down:
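BROMOscan bromodomain cross-screen run by an outside service, compound at 1 µM against 32 recombinant bromodomains. Binding given as percent of control.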

For another series, the species on record is Mus musculus. In words: Inhibition of full-length recombinant mouse BLK V421E mutant at 10 uM using poly(Glu, Tyr) 4:1 as substrate measured after 40 mins in presence of [gamma33P]ATP by scintillation counting method. The method, boiled down: as §1
For series [10], the target named is SRSF protein kinase 3 (Homo sapiens) (UniProt Q9UPE1). In words: Inhibition of recombinant full-length human MSSK1 at 10 uM using ERMRPRKRQGSVRRRV as substrate measured after 40 mins in presence of [gamma33P]ATP by scintillation counting method.
Series [11] addresses Eukaryotic translation initiation factor 2-alpha kinase 3 (Homo sapiens) (UniProt Q9NZJ5). In words: Inhibition of recombinant human PEK (536 to end residues) at 10 uM using RSRSRSRSRSRSRSR as substrate measured after 40 mins in presence of [gamma33P]ATP by scintillation counting method.
Series [12] deals with Serine/threonine-protein kinase Sgk2 (Homo sapiens), Q9HBY8 [S416D]. In words: Inhibition of recombinant human SGK2 S416D mutant (54 to end residues) at 10 uM using GRPRTSSFAEGKK as substrate measured after 40 mins in presence of [gamma33P]ATP by scintillation counting method.
Serine/threonine-protein kinase Sgk2 (Homo sapiens), Q9HBY8 [S416D], sequence (Q9HBY8 1-367 with tags or gaps S416D): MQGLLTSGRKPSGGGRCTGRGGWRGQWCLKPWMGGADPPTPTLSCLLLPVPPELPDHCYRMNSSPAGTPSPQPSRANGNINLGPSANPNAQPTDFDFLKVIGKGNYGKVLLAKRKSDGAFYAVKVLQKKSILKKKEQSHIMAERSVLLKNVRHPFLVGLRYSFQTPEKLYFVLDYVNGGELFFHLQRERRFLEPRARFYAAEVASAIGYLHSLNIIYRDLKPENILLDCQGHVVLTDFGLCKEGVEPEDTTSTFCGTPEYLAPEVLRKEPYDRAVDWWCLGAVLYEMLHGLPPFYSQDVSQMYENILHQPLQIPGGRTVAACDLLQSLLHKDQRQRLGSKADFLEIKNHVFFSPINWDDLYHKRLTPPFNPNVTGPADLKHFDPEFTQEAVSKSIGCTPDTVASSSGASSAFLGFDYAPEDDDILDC
Series [13] deals with Casein kinase I isoform gamma-3 (Homo sapiens), Q9Y6M4 [UNDEFINED MUTATION]. Briefly: Inhibition of recombinant human CK1gamma3 K91E/R174G/E302D mutant (1 to 330 residues) at 10 uM using KRRRALS(p)VASLPGL as substrate measured after 40 mins in presence of [gamma33P]ATP by scintillation counting method.
Casein kinase I isoform gamma-3 (Homo sapiens), Q9Y6M4 [UNDEFINED MUTATION], sequence (Q9Y6M4 whole entry, looked up, stated change not applied, the tested form may be a part, canonical isoform): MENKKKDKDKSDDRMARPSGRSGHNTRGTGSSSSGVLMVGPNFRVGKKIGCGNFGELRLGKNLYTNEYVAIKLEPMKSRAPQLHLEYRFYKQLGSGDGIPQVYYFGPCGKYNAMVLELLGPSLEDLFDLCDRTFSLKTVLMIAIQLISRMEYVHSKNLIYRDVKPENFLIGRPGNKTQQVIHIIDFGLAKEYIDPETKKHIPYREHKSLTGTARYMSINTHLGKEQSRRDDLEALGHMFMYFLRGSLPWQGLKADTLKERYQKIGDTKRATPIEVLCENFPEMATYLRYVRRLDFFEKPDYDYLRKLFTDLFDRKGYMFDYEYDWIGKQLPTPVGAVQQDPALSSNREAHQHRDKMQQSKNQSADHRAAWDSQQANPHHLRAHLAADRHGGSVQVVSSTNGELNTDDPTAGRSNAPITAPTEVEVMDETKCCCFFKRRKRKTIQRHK
In series [14] the target is Serine/threonine-protein kinase MAK (Homo sapiens) (UniProt P20794). Briefly: Inhibition of recombinant full-length human MAK at 10 uM using RRRFRPASPLRGPPK as substrate measured after 120 mins in presence of [gamma33P]ATP by scintillation counting method.
In series [15] the target is Serine/threonine-protein kinase WNK4 (Homo sapiens) (UniProt Q96J92). In words: Inhibition of human WNK4 using myelin basic protein as substrate measured after 120 mins in presence of [gamma33P]ATP by scintillation counting method.
Series [16] deals with Fibroblast growth factor receptor 4 (Homo sapiens) (UniProt P22455). In words: Inhibition of recombinant human FGFR4 (442 to 755 residues) at 10 uM using poly(Glu, Tyr) 4:1 as substrate measured after 40 mins in presence of [gamma33P]ATP by scintillation counting method.
Series [17] deals with Serine/threonine-protein kinase TAO1 (Homo sapiens) (UniProt Q7L7X3). In words: Inhibition of human TAO1 (1 to 327 residues) using myelin basic protein as substrate measured after 40 mins in presence of [gamma33P]ATP by scintillation counting method.
Series [18] concerns Platelet-derived growth factor receptor alpha (Homo sapiens), P16234 [V561D]. Briefly: Inhibition of recombinant human PDGFRalpha V561D mutant (550 to end residues) at 10 uM using GGMEDIYFEFMGGKKK as substrate measured after 40 mins in presence of [gamma33P]ATP by scintillation counting method.
Series [19] concerns the target Wee1-like protein kinase 2 (Homo sapiens) (UniProt P0C1S8). In words: Inhibition of recombinant full-length human WEE1b at 10 uM using LSNLYHQGKFLQTFCGSPLYRRR as substrate measured after 120 mins in presence of [gamma33P]ATP by scintillation counting method.
Series [20] concerns the target Serine/threonine-protein kinase Chk1 (Homo sapiens) (UniProt O14757). Briefly: Inhibition of recombinant full length human CHK1 at 10 uM using KKKVSRSGLYRSPSMPENLNRPR as substrate measured after 40 mins in presence of [gamma33P]ATP by scintillation counting method.
Series [21] addresses Ribosomal protein S6 kinase alpha-4 (Homo sapiens) (UniProt O75676). Briefly: Inhibition of recombinant human MSK2 (2 to end residues) at 10 uM using GRPRTSSFAEGKK as substrate measured after 40 mins in presence of [gamma33P]ATP by scintillation counting method.

The source made the active and inactive calls. No cut-off for these calls is given here.

Myotonin-protein kinase (Homo sapiens), sequence (Q09013 whole entry, the tested form may be a part): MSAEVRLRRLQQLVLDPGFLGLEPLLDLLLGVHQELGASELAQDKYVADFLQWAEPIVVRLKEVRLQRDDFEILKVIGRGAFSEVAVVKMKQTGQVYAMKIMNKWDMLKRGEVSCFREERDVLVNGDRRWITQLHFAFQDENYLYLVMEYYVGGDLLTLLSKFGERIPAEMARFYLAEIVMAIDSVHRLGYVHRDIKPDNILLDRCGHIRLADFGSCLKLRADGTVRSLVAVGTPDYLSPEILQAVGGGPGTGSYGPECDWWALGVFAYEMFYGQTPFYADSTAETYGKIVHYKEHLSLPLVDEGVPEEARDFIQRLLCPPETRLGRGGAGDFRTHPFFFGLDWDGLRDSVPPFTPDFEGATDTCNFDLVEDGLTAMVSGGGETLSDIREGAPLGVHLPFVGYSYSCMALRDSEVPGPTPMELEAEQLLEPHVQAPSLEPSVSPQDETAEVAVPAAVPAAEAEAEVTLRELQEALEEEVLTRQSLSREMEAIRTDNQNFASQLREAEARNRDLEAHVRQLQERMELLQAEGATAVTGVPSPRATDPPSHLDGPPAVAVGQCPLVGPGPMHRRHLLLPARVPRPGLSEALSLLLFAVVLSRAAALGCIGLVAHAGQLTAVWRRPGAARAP
Bromodomain adjacent to zinc finger domain protein 2B (Homo sapiens), sequence (Q9UIF8 whole entry, the tested form may be a part): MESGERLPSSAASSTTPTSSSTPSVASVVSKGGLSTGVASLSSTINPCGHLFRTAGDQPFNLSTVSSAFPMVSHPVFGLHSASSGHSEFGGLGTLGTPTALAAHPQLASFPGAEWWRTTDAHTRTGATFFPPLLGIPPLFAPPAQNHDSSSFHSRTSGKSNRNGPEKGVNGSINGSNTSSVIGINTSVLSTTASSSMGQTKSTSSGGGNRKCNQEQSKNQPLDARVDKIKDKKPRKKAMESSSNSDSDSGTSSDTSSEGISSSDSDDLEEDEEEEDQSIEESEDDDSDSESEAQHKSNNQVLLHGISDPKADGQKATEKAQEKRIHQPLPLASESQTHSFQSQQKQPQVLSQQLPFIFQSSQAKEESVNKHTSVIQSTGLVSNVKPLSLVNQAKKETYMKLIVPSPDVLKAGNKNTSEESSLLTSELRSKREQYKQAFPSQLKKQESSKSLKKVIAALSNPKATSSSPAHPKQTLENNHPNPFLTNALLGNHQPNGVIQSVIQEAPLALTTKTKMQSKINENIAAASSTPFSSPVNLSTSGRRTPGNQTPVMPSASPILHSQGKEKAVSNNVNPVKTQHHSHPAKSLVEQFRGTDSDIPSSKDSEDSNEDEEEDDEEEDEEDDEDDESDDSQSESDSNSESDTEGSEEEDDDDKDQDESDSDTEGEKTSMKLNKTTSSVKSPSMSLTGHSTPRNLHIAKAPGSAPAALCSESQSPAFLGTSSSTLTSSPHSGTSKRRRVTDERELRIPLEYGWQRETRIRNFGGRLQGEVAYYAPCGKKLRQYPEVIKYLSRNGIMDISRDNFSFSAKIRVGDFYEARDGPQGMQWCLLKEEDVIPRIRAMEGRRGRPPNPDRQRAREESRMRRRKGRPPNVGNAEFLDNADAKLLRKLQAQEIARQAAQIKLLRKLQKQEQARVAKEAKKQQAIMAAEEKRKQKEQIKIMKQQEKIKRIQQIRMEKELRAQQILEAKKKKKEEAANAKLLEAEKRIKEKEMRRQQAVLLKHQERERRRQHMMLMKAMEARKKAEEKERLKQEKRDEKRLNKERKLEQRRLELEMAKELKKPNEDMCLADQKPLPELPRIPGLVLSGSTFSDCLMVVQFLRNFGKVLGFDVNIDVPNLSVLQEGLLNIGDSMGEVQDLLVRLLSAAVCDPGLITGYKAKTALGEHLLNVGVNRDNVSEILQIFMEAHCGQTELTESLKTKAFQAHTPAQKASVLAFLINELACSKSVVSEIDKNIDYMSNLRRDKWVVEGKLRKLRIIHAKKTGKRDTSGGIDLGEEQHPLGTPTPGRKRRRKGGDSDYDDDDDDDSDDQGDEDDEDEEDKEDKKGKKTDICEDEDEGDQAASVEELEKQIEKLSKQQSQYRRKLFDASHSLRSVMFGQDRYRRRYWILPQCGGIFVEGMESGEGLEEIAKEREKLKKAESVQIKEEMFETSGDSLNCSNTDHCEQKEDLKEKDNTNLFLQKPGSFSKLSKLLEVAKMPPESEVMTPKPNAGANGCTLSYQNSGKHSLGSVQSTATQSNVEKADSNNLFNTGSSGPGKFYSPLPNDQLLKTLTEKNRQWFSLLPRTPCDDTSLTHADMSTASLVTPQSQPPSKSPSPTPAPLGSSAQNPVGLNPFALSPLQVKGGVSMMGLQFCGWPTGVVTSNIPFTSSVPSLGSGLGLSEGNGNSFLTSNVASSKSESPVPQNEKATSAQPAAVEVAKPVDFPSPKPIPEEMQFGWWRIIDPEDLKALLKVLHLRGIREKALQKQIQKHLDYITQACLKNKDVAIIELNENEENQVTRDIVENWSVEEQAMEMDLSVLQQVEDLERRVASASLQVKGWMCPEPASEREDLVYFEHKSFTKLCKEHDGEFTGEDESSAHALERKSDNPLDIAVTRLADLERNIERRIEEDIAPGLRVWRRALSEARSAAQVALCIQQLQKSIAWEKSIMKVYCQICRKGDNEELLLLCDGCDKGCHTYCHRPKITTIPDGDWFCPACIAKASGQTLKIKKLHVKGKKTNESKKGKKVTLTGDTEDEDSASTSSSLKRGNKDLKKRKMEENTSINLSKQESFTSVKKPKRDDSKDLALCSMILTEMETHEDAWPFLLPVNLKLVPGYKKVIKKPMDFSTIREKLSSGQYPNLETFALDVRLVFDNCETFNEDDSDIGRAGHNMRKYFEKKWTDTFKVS
ATPase family AAA domain-containing protein 2 (Homo sapiens), sequence (Q6PL18 whole entry, the tested form may be a part): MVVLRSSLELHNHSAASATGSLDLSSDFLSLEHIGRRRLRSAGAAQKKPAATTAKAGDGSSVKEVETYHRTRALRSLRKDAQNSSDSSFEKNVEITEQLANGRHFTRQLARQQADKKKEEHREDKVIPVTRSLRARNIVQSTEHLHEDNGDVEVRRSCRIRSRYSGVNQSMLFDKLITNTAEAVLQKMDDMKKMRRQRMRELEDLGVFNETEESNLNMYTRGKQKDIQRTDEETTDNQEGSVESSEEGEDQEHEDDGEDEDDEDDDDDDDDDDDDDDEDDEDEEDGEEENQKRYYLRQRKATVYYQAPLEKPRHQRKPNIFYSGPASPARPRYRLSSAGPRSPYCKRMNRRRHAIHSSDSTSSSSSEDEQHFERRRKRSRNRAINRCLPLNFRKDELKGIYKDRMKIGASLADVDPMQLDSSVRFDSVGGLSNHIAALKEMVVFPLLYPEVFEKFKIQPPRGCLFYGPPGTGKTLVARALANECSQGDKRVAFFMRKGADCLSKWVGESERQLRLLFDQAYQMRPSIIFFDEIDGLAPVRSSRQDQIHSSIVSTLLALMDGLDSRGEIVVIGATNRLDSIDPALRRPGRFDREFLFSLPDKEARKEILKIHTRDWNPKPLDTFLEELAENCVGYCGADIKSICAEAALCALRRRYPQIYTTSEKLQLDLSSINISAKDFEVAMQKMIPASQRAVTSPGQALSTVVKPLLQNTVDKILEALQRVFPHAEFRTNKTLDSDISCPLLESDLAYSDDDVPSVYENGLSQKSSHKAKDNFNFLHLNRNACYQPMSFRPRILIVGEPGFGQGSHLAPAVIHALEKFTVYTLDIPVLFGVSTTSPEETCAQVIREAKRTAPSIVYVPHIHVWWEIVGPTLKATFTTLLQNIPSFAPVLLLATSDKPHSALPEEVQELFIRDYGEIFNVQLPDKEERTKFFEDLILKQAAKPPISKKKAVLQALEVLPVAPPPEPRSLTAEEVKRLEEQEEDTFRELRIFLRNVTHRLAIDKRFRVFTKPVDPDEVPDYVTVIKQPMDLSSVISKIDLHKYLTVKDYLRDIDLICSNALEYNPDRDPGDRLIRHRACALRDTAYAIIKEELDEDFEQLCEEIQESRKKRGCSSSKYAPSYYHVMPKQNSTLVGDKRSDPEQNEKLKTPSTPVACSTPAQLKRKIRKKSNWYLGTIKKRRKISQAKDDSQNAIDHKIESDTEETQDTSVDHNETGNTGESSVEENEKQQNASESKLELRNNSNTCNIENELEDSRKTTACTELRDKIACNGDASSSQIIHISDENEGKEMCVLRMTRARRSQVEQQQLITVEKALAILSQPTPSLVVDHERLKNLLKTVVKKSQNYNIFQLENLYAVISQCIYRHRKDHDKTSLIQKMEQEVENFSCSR

Turning to `CN1C[C@H](Nc2nc3cc[nH]c3c(=O)n2C)C[C@H](c2ccc3c(c2)OCCO3)C1`, the inhibition entry in series [1], in series [2], in series [4], in [5], in [6] and in series [7] was “inactive” in each case. Also, the inhibition entry (in the series listed under Mus musculus; in series [10]; in [11]; in series [12]; in series [13]; in series [14]) was “inactive” each time. For the same molecule, the inhibition entry in series [15], in series [16], in series [17], in [18], in series [19] and in [20] was “inactive” in each case. Further, the inhibition result in [21] was “inactive”. In series [3], this molecule yielded a bioavailability of 52%. Besides, the thermal shift (ΔTm) in [8] came out at 1.9 °C. Moreover, the outcome in [9] was inactive.
